Assay results as given in ChEMBL document CHEMBL1143573, “Synthesis and structure-activity relationships of a new model of arylpiperazines. 8. Computational simulation of ligand-receptor interaction of 5-HT(1A)R agonists with selectivity over alpha1-adrenoceptors” (J Med Chem, 2005).
pEC50, pKi: −log10 of the molar value.

Key:
[1] = target: T1, Adrenergic receptor alpha-1 (Rattus norvegicus, UniProt P15823+P23944+P43140); assay: In vitro inhibition of [3H]prazosin binding to Alpha-1 adrenergic receptor in rat cerebral cortex membranes; type: cell membranes, Membrane
T1 sequence (P15823 whole entry): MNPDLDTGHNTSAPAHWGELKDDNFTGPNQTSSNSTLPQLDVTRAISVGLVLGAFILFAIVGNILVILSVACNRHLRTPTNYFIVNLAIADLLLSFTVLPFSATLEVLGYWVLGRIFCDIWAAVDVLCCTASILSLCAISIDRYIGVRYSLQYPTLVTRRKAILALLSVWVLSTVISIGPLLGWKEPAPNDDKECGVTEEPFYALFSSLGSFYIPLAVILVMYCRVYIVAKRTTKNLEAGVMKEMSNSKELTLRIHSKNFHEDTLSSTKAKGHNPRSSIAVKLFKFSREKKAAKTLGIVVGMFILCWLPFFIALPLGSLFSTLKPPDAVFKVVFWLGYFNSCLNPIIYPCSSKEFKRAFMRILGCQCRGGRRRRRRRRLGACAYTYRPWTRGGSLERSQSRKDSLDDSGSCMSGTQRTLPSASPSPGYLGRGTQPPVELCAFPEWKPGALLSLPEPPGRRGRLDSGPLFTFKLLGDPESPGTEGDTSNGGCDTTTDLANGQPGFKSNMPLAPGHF
T1 sequence (P23944 whole entry): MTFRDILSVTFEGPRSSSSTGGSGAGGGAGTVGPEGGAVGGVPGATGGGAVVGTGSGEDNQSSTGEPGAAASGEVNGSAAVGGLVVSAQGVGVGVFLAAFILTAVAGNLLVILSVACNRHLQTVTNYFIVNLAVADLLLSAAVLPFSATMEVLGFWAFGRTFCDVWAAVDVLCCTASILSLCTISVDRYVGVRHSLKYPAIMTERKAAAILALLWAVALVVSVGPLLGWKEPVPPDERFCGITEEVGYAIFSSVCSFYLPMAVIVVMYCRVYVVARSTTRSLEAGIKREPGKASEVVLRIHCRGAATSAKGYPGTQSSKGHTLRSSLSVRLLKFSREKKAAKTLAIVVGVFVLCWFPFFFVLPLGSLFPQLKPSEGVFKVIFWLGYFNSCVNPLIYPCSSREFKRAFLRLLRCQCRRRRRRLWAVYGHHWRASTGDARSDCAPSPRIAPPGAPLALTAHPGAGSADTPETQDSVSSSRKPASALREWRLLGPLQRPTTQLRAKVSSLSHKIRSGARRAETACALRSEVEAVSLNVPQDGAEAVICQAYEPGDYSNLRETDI
T1 sequence (P43140 whole entry): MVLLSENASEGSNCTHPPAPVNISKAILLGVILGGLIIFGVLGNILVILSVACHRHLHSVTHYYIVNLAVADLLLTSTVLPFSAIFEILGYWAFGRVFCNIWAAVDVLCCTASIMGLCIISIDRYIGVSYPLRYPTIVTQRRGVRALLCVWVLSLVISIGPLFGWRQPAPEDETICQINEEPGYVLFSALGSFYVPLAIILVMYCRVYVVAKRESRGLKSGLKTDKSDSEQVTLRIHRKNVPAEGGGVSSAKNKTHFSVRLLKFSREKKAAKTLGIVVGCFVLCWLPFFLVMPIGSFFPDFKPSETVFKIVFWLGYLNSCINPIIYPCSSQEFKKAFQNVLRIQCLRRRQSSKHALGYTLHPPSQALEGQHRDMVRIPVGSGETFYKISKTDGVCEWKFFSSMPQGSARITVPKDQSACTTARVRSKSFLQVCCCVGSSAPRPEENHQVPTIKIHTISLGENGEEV
How it was run: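 Rat cerebral cortex membranes (about 250 µg protein) in 50 mM Tris-HCl with 10 mM MgCl2, pH 7.4. Incubated 30 min at 25 °C with 0.2 nM [3H]prazosin and six competitor concentrations. Nonspecific binding with 10 µM phentolamine. Compounds screened at 10^-6 M, curves run if displacement exceeded 55%. Triplicates, 2-4 experiments; Ki by Cheng-Prusoff.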

[2] = target: T2, 5-hydroxytryptamine receptor 1A (Rattus norvegicus, UniProt P19327); assay: In vitro inhibition of [3H]8-OH-DPAT binding to 5-hydroxytryptamine 1A receptor in rat cerebral cortex membranes; type: cell membranes, Membrane
T2 sequence (P19327 whole entry): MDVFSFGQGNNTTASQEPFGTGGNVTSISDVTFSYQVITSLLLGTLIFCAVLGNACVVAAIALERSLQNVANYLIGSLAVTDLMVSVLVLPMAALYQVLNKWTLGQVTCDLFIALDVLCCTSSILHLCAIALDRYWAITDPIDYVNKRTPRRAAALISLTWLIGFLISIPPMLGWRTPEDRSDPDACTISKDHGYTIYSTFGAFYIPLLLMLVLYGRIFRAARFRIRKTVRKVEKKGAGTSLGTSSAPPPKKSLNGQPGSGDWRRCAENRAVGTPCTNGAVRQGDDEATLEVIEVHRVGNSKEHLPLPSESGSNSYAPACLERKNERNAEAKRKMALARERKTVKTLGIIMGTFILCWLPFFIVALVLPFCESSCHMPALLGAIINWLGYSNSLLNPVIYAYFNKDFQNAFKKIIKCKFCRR
How it was run: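 Rat cerebral cortex membranes (about 1 mg protein) incubated 15 min at 37 °C with 0.6 nM [3H]-8-OH-DPAT in 50 mM Tris-HCl, pH 7.4, containing 10 nM clonidine and 30 nM prazosin. Nonspecific binding with 10 µM 5-HT. Compounds screened at 10^-6 M; curves run if displacement exceeded 55%. Filtration, scintillation counting, triplicates, 2-4 experiments; Ki by Cheng-Prusoff.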

D(2) dopamine receptor = D(2) dopamine receptor (Rattus norvegicus, UniProt P61169); assay: In vitro inhibition of [3H]-raclopride binding to Dopamine receptor D2 in rat striatum membranes; type: cell membranes, Membrane
How it was run: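 Male Sprague-Dawley rat striatum membranes (125-150 µg protein) incubated 60 min at 25 °C with 0.8 nM [3H]raclopride and six competitor concentrations. Nonspecific binding with 1 µM (+)-butaclamol. GF/B filtration, scintillation counting, triplicates. Ki by Cheng-Prusoff.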

[3] = target: 5-hydroxytryptamine receptor 2A (Rattus norvegicus, UniProt P14842); assay: In vitro inhibition of [3H]ketanserin binding to 5-hydroxytryptamine 2A receptor in rat cerebral frontal cortex membranes; type: cell membranes, Membrane
How it was run: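 Rat frontal cortex membranes were incubated 15 min at 37 °C with 0.4 nM [3H]ketanserin. Nonspecific binding with 1 µM cinanserin. Filtration, scintillation counting, triplicates; Ki by Cheng-Prusoff.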

[4] = target: T3, 5-hydroxytryptamine receptor 1A (Homo sapiens, UniProt P08908); assay: (§1) Inhibition of forskolin-induced increase in cAMP in human 5-hydroxytryptamine 1A receptor expressed HeLa cells; type: functional, cell-based
T3 sequence (P08908 whole entry): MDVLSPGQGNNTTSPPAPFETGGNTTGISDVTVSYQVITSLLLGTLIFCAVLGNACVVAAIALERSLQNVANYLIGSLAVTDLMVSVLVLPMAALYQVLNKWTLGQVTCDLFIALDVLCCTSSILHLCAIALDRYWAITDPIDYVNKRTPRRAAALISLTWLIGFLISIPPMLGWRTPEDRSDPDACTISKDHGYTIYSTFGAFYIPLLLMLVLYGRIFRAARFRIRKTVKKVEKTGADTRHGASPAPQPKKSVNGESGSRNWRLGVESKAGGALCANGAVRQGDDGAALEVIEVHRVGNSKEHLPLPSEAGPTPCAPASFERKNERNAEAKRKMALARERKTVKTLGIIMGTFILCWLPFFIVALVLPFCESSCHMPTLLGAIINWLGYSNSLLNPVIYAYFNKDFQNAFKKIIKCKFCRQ
How it was run: (§2)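 HeLa cells stably expressing human 5-HT1A (HA 6) were plated 48 h ahead. Cells treated 10 min at 37 °C, 5% CO2, with 0.5 mM IBMX, 10 µM forskolin and compound (10-9-10-5 M), then lysed in 65% ethanol. cAMP measured by [3H] radioimmunoassay, expressed as % of forskolin-stimulated adenylate cyclase activity. Duplicate experiments, four wells per concentration; EC50 by curve fit.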

[5] = target: T4, 5-hydroxytryptamine receptor 1A (Homo sapiens) (UniProt P08908); assay: as §1; type: functional, cell-based; how it was run: as §2
T4 sequence (whole entry): T3 sequence (P08908 whole entry)

[6] = target: GABA-A receptor; anion channel; assay: In vitro inhibition of [3H]flunitrazepam binding to Benzodiazepine receptor of rat cerebral cortex membranes; type: cell membranes, Membrane
How it was run: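 Rat brain membranes (about 100 µg protein) in 25 mM potassium phosphate, pH 7.4, incubated 90 min at 0-4 °C with 0.25 nM [3H]flunitrazepam. Nonspecific binding with 2 µM diazepam. Filtration, scintillation counting, triplicates; Ki by Cheng-Prusoff.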

[7] = target: 5-hydroxytryptamine receptor 4 (Rattus norvegicus, UniProt Q62758); assay: In vitro inhibition of [3H]GR-113808 binding to 5-hydroxytryptamine 4 receptor of rat striatum membranes; type: cell membranes, Membrane
How it was run: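 Membranes from rat striatum were incubated 30 min at 37 °C with 0.1 nM [3H]GR113808 in 50 mM HEPES, pH 7.4. Nonspecific binding with 30 µM 5-HT. Bound radioactivity counted after GF/B filtration, triplicates. Ki from iterative curve fit via Cheng-Prusoff.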

[8] = target: Sodium-dependent serotonin transporter (Rattus norvegicus, UniProt P31652); assay: In vitro inhibition of [3H]paroxetine binding to 5-hydroxytryptamine transporter in rat cerebral cortex membranes; type: cell membranes, Membrane
How it was run: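 Rat cortical membranes (about 120 µg protein) incubated 60 min at 25 °C with 0.2 nM [3H]paroxetine. Buffer is Tris-HCl with 20 mM NaCl and 5 mM KCl, pH 7.4. Nonspecific binding with 10 µM fluoxetine. Filtration, scintillation counting, triplicates; Ki by Cheng-Prusoff.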

[9] = target: T5, 5-hydroxytryptamine receptor 3A (Rattus norvegicus, UniProt P35563); assay: In vitro inhibition of [3H]LY-278584 binding to 5-hydroxytryptamine 3 receptor in rat cerebral cortex membranes; type: cell membranes, Membrane
T5 sequence (P35563 whole entry): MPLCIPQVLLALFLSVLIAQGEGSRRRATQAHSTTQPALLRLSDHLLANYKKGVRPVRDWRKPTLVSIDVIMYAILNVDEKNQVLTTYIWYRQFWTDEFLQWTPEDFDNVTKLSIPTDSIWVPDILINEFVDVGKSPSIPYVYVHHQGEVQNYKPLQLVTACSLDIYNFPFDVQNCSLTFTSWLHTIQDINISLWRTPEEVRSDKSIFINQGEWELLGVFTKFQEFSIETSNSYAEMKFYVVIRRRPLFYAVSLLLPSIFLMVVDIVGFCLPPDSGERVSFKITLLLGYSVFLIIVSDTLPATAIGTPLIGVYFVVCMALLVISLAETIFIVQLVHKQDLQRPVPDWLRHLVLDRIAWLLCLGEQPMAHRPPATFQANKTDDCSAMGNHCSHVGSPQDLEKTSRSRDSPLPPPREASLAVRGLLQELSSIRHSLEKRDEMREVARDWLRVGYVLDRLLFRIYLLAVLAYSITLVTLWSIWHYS
How it was run: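 Sucrose-prepared rat cerebral cortex membranes were incubated 30 min at 25 °C with 0.7 nM [3H]LY278584. Nonspecific binding with 10 µM 5-HT. Filtration and scintillation counting, triplicates; Ki by Cheng-Prusoff.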

[10] = target: 5-hydroxytryptamine receptor 7 (Rattus norvegicus, UniProt P32305); assay: In vitro inhibition of [3H]5-CT binding to 5-hydroxytryptamine 7 receptor in rat hypothalamus membranes; type: cell membranes, Membrane
How it was run: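 Rat hypothalamus membranes were incubated 120 min at 23 °C with 0.5 nM [3H]-5-CT. Nonspecific binding with 10 µM 5-HT. Filtration and scintillation counting, triplicates, 2-4 experiments. Ki from curve fit by Cheng-Prusoff.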

Chain of 5-hydroxytryptamine receptor 2A (P14842 whole entry): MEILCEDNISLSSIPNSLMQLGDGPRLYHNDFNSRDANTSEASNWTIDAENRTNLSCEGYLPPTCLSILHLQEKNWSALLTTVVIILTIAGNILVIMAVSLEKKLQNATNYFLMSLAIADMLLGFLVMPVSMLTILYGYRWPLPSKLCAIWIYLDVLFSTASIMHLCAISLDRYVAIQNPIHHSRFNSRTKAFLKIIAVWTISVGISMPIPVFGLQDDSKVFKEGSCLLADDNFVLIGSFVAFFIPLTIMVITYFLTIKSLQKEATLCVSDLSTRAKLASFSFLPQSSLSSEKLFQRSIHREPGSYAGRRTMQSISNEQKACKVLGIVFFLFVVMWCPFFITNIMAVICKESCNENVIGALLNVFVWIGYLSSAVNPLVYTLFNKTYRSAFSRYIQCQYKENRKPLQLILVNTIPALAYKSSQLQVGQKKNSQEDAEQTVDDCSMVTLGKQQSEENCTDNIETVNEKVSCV
Chain of 5-hydroxytryptamine receptor 7 (P32305 whole entry): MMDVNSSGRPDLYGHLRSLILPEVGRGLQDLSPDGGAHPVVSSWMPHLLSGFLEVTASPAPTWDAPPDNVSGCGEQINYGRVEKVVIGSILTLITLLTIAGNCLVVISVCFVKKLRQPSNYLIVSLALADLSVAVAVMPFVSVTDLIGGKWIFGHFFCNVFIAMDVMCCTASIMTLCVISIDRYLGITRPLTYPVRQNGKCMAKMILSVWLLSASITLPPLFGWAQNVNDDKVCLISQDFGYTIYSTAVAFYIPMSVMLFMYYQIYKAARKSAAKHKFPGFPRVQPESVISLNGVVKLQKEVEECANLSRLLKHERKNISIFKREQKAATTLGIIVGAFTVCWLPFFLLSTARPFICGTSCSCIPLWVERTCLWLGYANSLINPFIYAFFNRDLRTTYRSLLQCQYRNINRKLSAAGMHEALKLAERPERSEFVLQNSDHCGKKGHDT
Chain of 5-hydroxytryptamine receptor 4 (Q62758 whole entry): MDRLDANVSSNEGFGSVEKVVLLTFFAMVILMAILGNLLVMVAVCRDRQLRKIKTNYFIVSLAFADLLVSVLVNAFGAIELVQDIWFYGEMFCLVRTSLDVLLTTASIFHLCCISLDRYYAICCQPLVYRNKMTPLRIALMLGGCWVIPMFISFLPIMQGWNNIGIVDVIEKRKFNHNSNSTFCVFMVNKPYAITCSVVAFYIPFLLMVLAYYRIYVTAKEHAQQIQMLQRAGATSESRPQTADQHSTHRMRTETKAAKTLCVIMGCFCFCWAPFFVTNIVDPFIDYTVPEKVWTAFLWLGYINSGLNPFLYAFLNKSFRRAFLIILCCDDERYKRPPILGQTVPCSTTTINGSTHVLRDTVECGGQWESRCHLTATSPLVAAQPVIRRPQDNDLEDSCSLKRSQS
Chain of D(2) dopamine receptor (P61169 whole entry): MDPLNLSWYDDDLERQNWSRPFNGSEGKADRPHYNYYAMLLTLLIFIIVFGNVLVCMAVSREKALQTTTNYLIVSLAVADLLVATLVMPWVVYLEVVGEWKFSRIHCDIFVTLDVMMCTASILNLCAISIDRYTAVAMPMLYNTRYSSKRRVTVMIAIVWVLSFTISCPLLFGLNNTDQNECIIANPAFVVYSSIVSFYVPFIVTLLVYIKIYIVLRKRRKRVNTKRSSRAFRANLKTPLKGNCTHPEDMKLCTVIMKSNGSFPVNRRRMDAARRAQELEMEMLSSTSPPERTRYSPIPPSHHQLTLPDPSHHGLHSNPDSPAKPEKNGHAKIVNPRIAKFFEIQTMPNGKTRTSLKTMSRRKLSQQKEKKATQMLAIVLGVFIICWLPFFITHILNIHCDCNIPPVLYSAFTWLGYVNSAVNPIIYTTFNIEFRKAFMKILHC
Chain of Sodium-dependent serotonin transporter (P31652 whole entry): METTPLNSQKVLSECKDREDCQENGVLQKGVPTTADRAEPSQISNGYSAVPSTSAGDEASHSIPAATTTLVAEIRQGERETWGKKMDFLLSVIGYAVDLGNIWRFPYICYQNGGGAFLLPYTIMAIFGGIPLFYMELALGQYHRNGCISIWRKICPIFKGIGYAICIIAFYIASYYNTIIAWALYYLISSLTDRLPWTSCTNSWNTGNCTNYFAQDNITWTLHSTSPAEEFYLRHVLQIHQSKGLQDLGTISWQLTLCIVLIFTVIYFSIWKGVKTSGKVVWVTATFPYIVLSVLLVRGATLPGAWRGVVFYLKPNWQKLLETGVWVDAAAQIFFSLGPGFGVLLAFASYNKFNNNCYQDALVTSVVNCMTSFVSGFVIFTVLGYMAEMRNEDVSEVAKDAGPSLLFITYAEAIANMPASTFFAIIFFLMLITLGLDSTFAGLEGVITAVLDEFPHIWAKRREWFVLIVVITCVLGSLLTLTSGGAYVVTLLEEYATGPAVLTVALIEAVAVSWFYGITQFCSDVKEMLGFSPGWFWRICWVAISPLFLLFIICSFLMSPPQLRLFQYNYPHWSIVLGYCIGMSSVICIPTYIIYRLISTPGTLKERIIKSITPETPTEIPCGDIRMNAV

Structure (SMILES) | Ki [1] [nM] | pKi [1] | further results
O=C1[C@@H]2CCCN2C(=O)CN1CN1CCN(c2cccc3c2CC=COO3)CC1 | > 1000 | – | pKi [2]: 7.91
O=C1[C@H]2CCCN2C(=O)CN1CN1CCN(c2cccc3ccccc23)CC1 | > 1000 | – | pKi [2]: 8.34
C[C@H]1CN(c2cccc3ccccc23)CCN1CN1CC(=O)N2CCC[C@H]2C1=O | > 1000 | – | –
O=C1C2CCCN2C(=O)CN1CN1CCN(c2cccc3ccccc23)CC1 (configuration not stated) | > 1000 | – | pKi [2]: 8.17
C[C@@H]1CN(c2cccc3ccccc23)CCN1CN1CC(=O)N2CCC[C@@H]2C1=O | > 1000 | – | –
O=C1C2CCCN2C(=O)N1CN1CCN(c2cccc3ccccc23)CC1 (configuration not stated) | > 1000 | – | –
C[C@@H]1CN(c2cccc3ccccc23)CCN1CN1CC(=O)N2CCC[C@H]2C1=O | > 1000 | – | –
C[C@H]1CN(c2cccc3ccccc23)CCN1CN1CC(=O)N2CCC[C@@H]2C1=O | > 1000 | – | –
O=C1C2CCCCN2C(=O)N1CN1CCN(c2cccc3c2OCCO3)CC1 (configuration not stated) | > 1000 | – | –
O=C1C2CCCCN2C(=O)N1CN1CCN(c2cccc3ccccc23)CC1 (configuration not stated) | > 1000 | – | –
O=C1C2CCCN2C(=O)N1CCCCN1CCN(c2cccc3[nH]cnc23)CC1 (configuration not stated) | 19.4 | – | –
C[C@H]1CN(c2cccc3ccccc23)CCN1CCCCN1CC(=O)N2CCC[C@H]2C1=O | 34.4 | – | –
O=C1C2CCCN2C(=O)N1CN1CCN(c2cccc3[nH]cnc23)CC1 (configuration not stated) | – | < 5.00 | –
CCS(=O)(=O)Nc1cccc(N2CCN(CCCCN3C(=O)C4CCCN4C3=O)CC2)c1 (configuration not stated) | > 1000 | – | –
C[C@@H]1CN(c2cccc3ccccc23)CCN1CCCCN1CC(=O)N2CCC[C@@H]2C1=O | 20.1 | – | –
O=C1C2CCCN2C(=O)CN1CN1CCN(c2cccc3c2CC=COO3)CC1 (configuration not stated) | > 1000 | – | pKi [2]: 7.94
O=C1[C@@H]2CCCN2C(=O)CN1CN1CCN(c2cccc3ccccc23)CC1 | > 1000 | – | pKi (D(2) dopamine receptor): 6.72; pKi [3]: 7.87; pEC50 [4]: 6.82; Maximal effect [5]: 90.3%; pKi [6]: < 5.00; pKi [7]: < 5.00; pKi [2]: 8.39; pKi [8]: 6.01; pKi [9]: 8.05; pKi [10]: 7.00
O=C1C2CCCN2C(=O)CN1CCCCN1CCN(c2cccc3ccccc23)CC1 (configuration not stated) | 8 | – | –
